This note sets out measurements from ChEMBL document CHEMBL3580656, “Chrodrimanins I and J from the Antarctic Moss-Derived Fungus Penicillium funiculosum GWT2-24” (J Nat Prod, 2015).

The subject of one assay is Staphylococcus aureus. Briefly: Antibacterial activity against Staphylococcus aureus. The assay is classed as functional.
For another assay, the system named is Influenza A virus. Briefly: Antiviral activity against influenza A virus (A/Puerto Rico/8/34(H1N1)) infected in MDCK cells incubated for 48 hrs assessed as inhibition of virus-induced cytopathic effect by crystal violet staining assay. The assay is classed as functional, organism-based. As to conditions: A/Puerto Rico/8/1934(H1N1). In short, it runs like this:
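Ribavirin served as the positive control. The value is reported as an IC50 in μM.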

A further assay concerns K562. Briefly: Cytotoxicity against human K562 cells by sulforhodamine B assay. The assay is classed as functional, cell-based. The method, boiled down:
(§1)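 Four human lines tested (K562, HL-60, HeLa, A-549) with adriamycin as positive control. Potency is expressed as IC50.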

In a further assay the test system is A549. Briefly: Cytotoxicity against human A549 cells by sulforhodamine B assay. The assay is classed as functional, cell-based. In short, it runs like this:
as §1

A further assay has as its system HeLa. Briefly: Cytotoxicity against human HeLa cells by sulforhodamine B assay. The assay is classed as functional, cell-based. In short, it runs like this: as §1
A further assay concerns HL-60. Briefly: Cytotoxicity against human HL60 cells by sulforhodamine B assay. The assay is classed as functional, cell-based. In short, it runs like this: as §1
Another assay relates to Escherichia coli. Briefly: Antibacterial activity against Escherichia coli. The assay is classed as functional.

For `C[C@@H]1Cc2c3c(cc(O)c2C(=O)O1)O[C@@]1(C)[C@@H](O)C[C@H]2C(C)(C)[C@@H](O)CC[C@]2(C)[C@@H]1C3`, the MIC with Staphylococcus aureus and against Escherichia coli was > 600 µg/mL each time. The IC50 was 57 µM with Influenza A virus; > 50 µM with K562; > 50 µM with A549; > 50 µM with HeLa; > 50 µM in the assay on HL-60.

On to `CC1(C)C(=O)C=C[C@@]2(C)[C@H]1CC[C@]1(C)Oc3cc(O)c4c(c3C[C@@H]21)C[C@@H](O)CC4=O`, for which the MIC against Staphylococcus aureus and against Escherichia coli was > 600 µg/mL throughout. For the same molecule, the IC50 is > 200 µM in the assay with Influenza A virus; > 50 µM in the assay with K562; > 50 µM with A549; > 50 µM with HeLa; > 50 µM with HL-60.

As to `CC(=O)O[C@@H]1c2c3c(cc(O)c2C(=O)O[C@@H]1C)O[C@@]1(C)[C@@H](O)C[C@H]2C(C)(C)C(=O)C=C[C@]2(C)[C@@H]1C3`, the MIC against Staphylococcus aureus and in the assay with Escherichia coli was > 600 µg/mL each time. The IC50 in the assay on Influenza A virus was 55 µM; with K562, > 50 µM; in the assay on A549, > 50 µM; in the assay on HeLa it was > 50 µM; in the assay on HL-60 it was > 50 µM.

On to `C[C@@H]1Cc2c3c(cc(O)c2C(=O)O1)O[C@@]1(C)[C@@H](O)C[C@H]2C(C)(C)C(=O)CC[C@]2(C)[C@@H]1C3`, for which the MIC with Staphylococcus aureus and in the assay on Escherichia coli was > 600 µg/mL each time. Besides, the IC50 is > 200 µM in the assay with Influenza A virus; > 50 µM in the assay on K562; > 50 µM with A549; > 50 µM with HeLa; > 50 µM with HL-60.

Regarding `C[C@@H]1Cc2c3c(cc(O)c2C(=O)O1)O[C@@]1(C)[C@@H](O)C[C@H]2C(C)(C)C(=O)C=C[C@]2(C)[C@@H]1C3`, the minimal inhibitory concentration (MIC) with Staphylococcus aureus and in the assay with Escherichia coli was > 600 µg/mL throughout. Also, the IC50 was 21 µM in the assay on Influenza A virus; > 50 µM with K562; > 50 µM with A549; > 50 µM in the assay with HeLa; > 50 µM with HL-60.

Consider `C[C@H]1OC(=O)c2c(O)cc3c(c2[C@H]1O)C[C@H]1[C@@]2(C)C=CC(=O)C(C)(C)[C@@H]2C[C@H](O)[C@]1(C)O3`, for which the MIC with Staphylococcus aureus and in the assay on Escherichia coli was > 600 µg/mL in each case. Moreover, the IC50 in the assay on Influenza A virus is > 200 µM; with K562, > 50 µM; in the assay on A549, > 50 µM; in the assay on HeLa, > 50 µM; with HL-60, > 50 µM.

Turning to `CC1(C)C(=O)CC[C@@]2(C)[C@H]1CC[C@]1(C)Oc3cc(O)c4c(c3C[C@@H]21)C[C@@H](O)CC4=O`, the MIC with Staphylococcus aureus and in the assay with Escherichia coli was > 600 µg/mL each time. The IC50 is > 200 µM in the assay with Influenza A virus; > 50 µM in the assay with K562; > 50 µM in the assay with A549; > 50 µM in the assay on HeLa; > 50 µM in the assay on HL-60.
